# Tests used:
# KPC-Kpn = experiment: Micro-broth dilution MIC of cefepime in combination with inhibitor, KPC-Kpn; assay type: cell-based, Klebsiella pneumoniae; settings: for MIC of cefepime (FEP) in combination with compound, KPC-Kpn: compound at constant 10 μg/mL, FEP 0.12 to 128 μg/mL
# How it was run: (§1)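 CLSI broth microdilution. Cultures grown overnight in Mueller-Hinton broth, then diluted to a McFarland standard (OD600 0.224). Cefepime serially diluted from 128 to 0.12 μg/mL, with boronic acid test compound held constant at 10 μg/mL. Incubated overnight at 37 °C and MIC read the next day.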
# K. pneum blaKPC-2 = assay type: cell-based, Klebsiella pneumoniae; settings: compound at constant 10 μg/mL; FEP 0.12 to 128 μg/mL
# How it was run: as §1
# KPC-2 β-lactamase = KPC-2 β-lactamase (Klebsiella pneumoniae, UniProt Q9F663); experiment: Competition kinetics of KPC-2 inhibition with nitrocefin as substrate; assay type: biochemical
# Sequence of KPC-2 β-lactamase (Q9F663 25-293, looked up): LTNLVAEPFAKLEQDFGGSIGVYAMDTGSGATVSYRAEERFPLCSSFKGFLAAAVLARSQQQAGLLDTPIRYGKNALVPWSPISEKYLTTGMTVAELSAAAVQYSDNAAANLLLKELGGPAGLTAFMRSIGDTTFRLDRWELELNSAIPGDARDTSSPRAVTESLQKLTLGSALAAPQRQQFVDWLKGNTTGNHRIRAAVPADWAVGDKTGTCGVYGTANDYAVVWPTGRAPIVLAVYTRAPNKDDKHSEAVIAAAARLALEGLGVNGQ
SMILES,"MIC of cefepime (FEP) in combination with compound, KPC-Kpn (KPC-Kpn)","MIC of cefepime (FEP) in combination with compound, K. pneum blaKPC-2 (K. pneum blaKPC-2)","MIC (KPC-Kpn; Klebsiella pneumoniae, read-out: MIC of cefepime (FEP) alone, KPC-Kpn)",Ki (KPC-2 β-lactamase)
NC(=O)[C@@H]1CC[C@@H]2CN1C(=O)N2OS(=O)(=O)O [avibactam],< 0.12 µg/mL,< 0.12 µg/mL,,
"CO/N=C(\C(=O)N[C@@H]1C(=O)N2C(C(=O)[O-])=C(C[N+]3(C)CCCC3)CS[C@H]12)c1csc(N)n1 [FEP, cefepime]",,,32 µg/mL,
O=C(O)C[C@@H]1CC[C@H](NC(=O)Cc2cccs2)B(O)O1 [vaborbactam],0.5 µg/mL,1 µg/mL,,20 ± 3 nM

# Source: paper PMC8256004 (ChemMedChem, 2020)
